In PubChem BioAssay:
Results filed as inconclusive are left out.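 Rule for the calls, unless noted: active = growth inhibition above 25% in both replicates, a cutoff set 3 SD above the mean; inconclusive = above 25% in only one replicate; inactive = the rest.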

Legend:
[1] = S. cerevisiae growth inhibition in permissive medium (OD615), pilot counter-assay for S. cerevisiae lifespan shortening project, permissive growth control (AID 705); details: OD615, 24 h, at 10 µM, hits give high values
In short: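 Material: engineered DeaD yeast; compound dosing: one dose 10 µM, DMSO 0.25% final; measure: yeast growth inhibition indicated by reduced 24 h OD615; detection: OD615 turbidity read; incubation: cells pre-grown 4 h, then 24 h compound exposure, 30 °C humidified; medium: permissive synthetic complete medium with raffinose and galactose carbon sources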

[2] = S. cerevisiae growth inhibition in restrictive medium, OD615, pilot screen, restrictive growth control, yeast lifespan reduction project (AID 706;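 active = growth inhibition above a set limit, 3 SD over mean compound inhibition, in both replicates, cut at about 43% in these data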;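 note: modified DeaD lifespan yeast strain shifted to restrictive glucose medium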); details: OD615, 48 h, at 10 µM, hits give high values
In short: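 material = engineered S. cerevisiae DeaD strain | medium = glucose-based CSMM-D restrictive medium | times = 4 h pre-incubation, 48 h exposure at 30 °C | technique = OD615 absorbance reading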

[3] = doxorubicin toxicity protection in MRP-1 cells – H69AR cells, CellTiter-Glo, duplicate, MRP-1 activator project, pilot screen (AID 807;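 active = viability increase at or above a cutoff of the median across tested compounds plus 3 SD, cut at about 8.5% in these data, passing the limit was not always enough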;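 note: compound pretreatment 18-22 h then 72 h combined with doxorubicin; 0% = doxorubicin alone and 100% = vehicle without doxorubicin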); details: H69AR viability with doxorubicin, CellTiter-Glo luminescence; at 10 µM; hits give high values
[4] = viability of HCT116 without oncogenic beta-catenin – human colon tumor cells, pilot screen (AID 823;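 active = cell viability at or below a set limit in both duplicate runs, the limit being the all-compound median minus 4 SD, cut at about 23% in these data, passing the limit was not always enough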;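 note: 0% = wells killed by 20 µM Hyamine and 100% = untreated DMSO cell wells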); details: HCT116 beta-catenin knockout viability, CellTiter-Glo, 60 h; at 10 µM; hits give low values
[5] = viability of PTEN-null HCT116 cells – cell-based, HCT116 clonal line, CellTiter-Glo, pilot screen (AID 824;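 active = viability at or below 27.92% in each of two runs, the all-compound median minus 4 SD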;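 note: 0% = 20 µM Hyamine control and 100% = vehicle cell control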); details: HCT116 PTEN-deleted viability, 60 h, at 10 µM, hits give low values
[6] = RAM pathway blockade in budding yeast – dse1pr::URA3 reporter, 5-FOA selection, pilot screen (AID 869;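 active = inhibition over a set limit, the all-compound mean plus 3 SD, in both replicate runs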;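 note: 0% = DMSO wells with no growth and 100% = 10 µM 1-NA-PP1 with full growth; RAM network block rescues cells from 5-FOA so hits raise OD615 growth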); details: S. cerevisiae dse1pr::URA3 5-FOA growth, OD615, 2 d; at 10 µM; hits give high values; strain carries analog-sensitive mutant Cbk1 kinase
[7] = RAM signaling pathway blockade in yeast – S. cerevisiae, Pdr1DBD-CYC8 efflux-inhibited sensitized strain, primary screen (AID 1298;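 active = RAM network inhibition above 8.4% in each of two replicates, 3 SD over the compound average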;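 note: 0% = DMSO untreated cells without growth and 100% = 10 µM 1-NA-PP1 full growth; higher means more yeast growth rescued from 5-FOA killing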); details: S. cerevisiae cbk1-as DSE1-URA3 strain, 5-FOA growth OD615, 2 d; at 50 µM; hits give high values

CCOCCOC(=O)C1=C(C)N(C)C(=O)NC1c1ccccc1Cl (stereo not given)
inactive: growth inhibition [1] 1.35% | growth inhibition [2] -7.18% | viability increase [3] -1.78% | viability [4] 101% | viability [5] 99.8% | inhibition [6] 0.375% | RAM network inhibition [7] 0.57%

CC(=O)N(CCCN(C)C)CCC(C)CCC=C(C)C (stereo not given)
inactive: growth inhibition [1] -7.18% | growth inhibition [2] -5.88% | viability increase [3] -2.93% | viability [4] 94.1% | viability [5] 92.7% | inhibition [6] 0.41% | RAM network inhibition [7] 3.84%

O=C(NCCN1CCCCCC1)C1CCC(CNS(=O)(=O)c2cccc3cccnc23)CC1 (stereo not given)
inactive: growth inhibition [1] -8.39% | growth inhibition [2] -3.45% | viability increase [3] -3.58% | viability [4] 90.7% | viability [5] 93.8% | inhibition [6] 1.59% | RAM network inhibition [7] 10%

COc1ccc(NC(=O)Nc2nnc(N3CCC(C)CC3)s2)cc1OC
inactive: growth inhibition [1] -8.13% | growth inhibition [2] -23% | viability increase [3] -4.49% | viability [4] 107% | viability [5] 98.1% | inhibition [6] 1.59% | RAM network inhibition [7] 1.42%

CCOC(=O)C1CCN(CC(O)COc2ccc(C(C)=O)cc2)CC1 (stereo not given)
inactive: growth inhibition [1] -1.86% | growth inhibition [2] -5.14% | viability increase [3] -0.88% | viability [4] 97.6% | viability [5] 91.6% | inhibition [6] 0.87% | RAM network inhibition [7] 2.51%

CCOC(=O)C1CCN(C(=O)CN(c2ccc(OC)cc2)S(=O)(=O)c2c(C)nn(C)c2C)CC1
inactive: growth inhibition [1] -3.58% | growth inhibition [2] -3.18% | viability increase [3] -0.02% | viability [4] 98.7% | viability [5] 104% | inhibition [6] 1.46% | RAM network inhibition [7] 2.69%

CCOC(=O)N1CCC(NC(=O)CCc2c(C)nc3c(c(C)nn3-c3ccccc3)c2C)CC1
inactive: growth inhibition [1] -8.02% | growth inhibition [2] 0.22% | viability increase [3] -1.37% | viability [4] 100% | viability [5] 89.5% | inhibition [6] 2.38% | RAM network inhibition [7] 4.08%

Cc1csc2nc(CNS(=O)(=O)c3ccc(-c4ccccc4)cc3)cn12
inactive: growth inhibition [1] -8.76% | growth inhibition [2] 7% | viability increase [3] -1.09% | viability [4] 90.2% | viability [5] 93.7% | inhibition [6] 0.94% | RAM network inhibition [7] 4.87%

Cc1cc(N2CCOCC2)nc(NCc2ccccc2)n1
inactive: growth inhibition [1] 3.04% | growth inhibition [2] -5.48% | viability increase [3] -3.86% | viability [4] 72% | viability [5] 64.8% | inhibition [6] 1.17% | RAM network inhibition [7] 4.85%

Cc1cc(C)nc(NS(=O)(=O)c2ccc(NC(=O)c3ccco3)cc2)n1
inactive: growth inhibition [1] -5.44% | growth inhibition [2] -11.7% | viability increase [3] -1.87% | viability [4] 100% | viability [5] 95.9% | inhibition [6] 0.26% | RAM network inhibition [7] 2.44%

COc1ccc2c(c1)CCc1c(C(=O)NCc3ccc(F)cc3)noc1-2
inactive: growth inhibition [1] -8.49% | growth inhibition [2] -0.25% | viability increase [3] 1.03% | viability [4] 100% | viability [5] 103% | inhibition [6] 1.86% | RAM network inhibition [7] 4.87%

COc1ccc(-n2c3c(cc(C(=O)Nc4ccc5c(c4)C(=O)NC5=O)c2=O)C(=O)CCC3)cc1
inactive: growth inhibition [1] -7.19% | growth inhibition [2] -10.4% | viability increase [3] 0.08% | viability [4] 102% | viability [5] 102% | inhibition [6] 1.77% | RAM network inhibition [7] 3.06%

Cc1cc(C(=O)NCc2ccco2)cs1
inactive: growth inhibition [1] -6.77% | growth inhibition [2] -6.79% | viability increase [3] -2.37% | viability [4] 106% | viability [5] 99.9% | inhibition [6] 2.28% | RAM network inhibition [7] -0.32%

CCOc1ccc(-n2c(SC(C)C(=O)OC)nc3c(c2=O)SCC3)cc1 (stereo not given)
inactive: growth inhibition [1] -6.67% | growth inhibition [2] -19.6% | viability increase [3] -1.08% | viability [4] 89.6% | viability [5] 92.2% | inhibition [6] 0.355% | RAM network inhibition [7] 5.59%

O=C(CSc1nc2ccccc2c(=O)[nH]1)N1CCCCC1
inactive: growth inhibition [1] -16.2% | growth inhibition [2] -5.08% | viability increase [3] -2.69% | viability [4] 98.7% | viability [5] 84.7% | inhibition [6] 0.395% | RAM network inhibition [7] -0.51%

O=C1c2ccccc2C(O)N1Cc1ccccc1Cl (stereo not given)
inactive: growth inhibition [1] -1.72% | growth inhibition [2] -0.325% | viability increase [3] -1.74% | viability [4] 93.7% | viability [5] 81.2% | inhibition [6] 2.76% | RAM network inhibition [7] 1.48%

c1ccc(Nc2nc3ccccc3n3cnnc23)cc1
inactive: growth inhibition [1] -1.27% | growth inhibition [2] 10.2% | viability increase [3] -5.23% | viability [4] 86.1% | viability [5] 84.6% | inhibition [6] 2.09% | RAM network inhibition [7] -0.58%

Cc1nc(C)c(C(=O)Nc2cccc(C)c2C)o1
inactive: growth inhibition [1] -5.6% | growth inhibition [2] -15.8% | viability increase [3] -3.05% | viability [4] 109% | viability [5] 90.1% | inhibition [6] 3.58% | RAM network inhibition [7] 1.53%

O=S(=O)(NCC(c1cccnc1)N1CCN(Cc2ccccc2)CC1)c1ccccc1 (stereo not given)
inactive: growth inhibition [1] -10% | growth inhibition [2] -15.8% | viability increase [3] -2.02% | viability [4] 101% | viability [5] 92.8% | inhibition [6] 1.57% | RAM network inhibition [7] 0.96%

Cc1ccc(C)c(SCC(=O)OCC(=O)Nc2ccc(S(=O)(=O)N3CCOCC3)cc2)c1
inactive: growth inhibition [1] -20.4% | growth inhibition [2] -17.7% | viability increase [3] -1.73% | viability [4] 97.8% | viability [5] 92.9% | inhibition [6] 1.02% | RAM network inhibition [7] 5.86%

COCCNC(=O)CS(=O)Cc1nc(-c2ccc(Cl)cc2)oc1C (stereo not given)
inactive: growth inhibition [1] -6.59% | growth inhibition [2] -1.85% | viability increase [3] -0.72% | viability [4] 94.7% | viability [5] 95.1% | inhibition [6] 3.21% | RAM network inhibition [7] 0.65%

O=C(Nc1nccs1)c1cccc(S(=O)(=O)N2CCOCC2)c1
inactive: growth inhibition [1] -19.2% | growth inhibition [2] -11.8% | viability increase [3] -0.77% | viability [4] 92.8% | viability [5] 92.6% | inhibition [6] 1.83% | RAM network inhibition [7] 1.04%

O=C(c1ccccc1F)N1CCN(S(=O)(=O)c2ccc3c(c2)OCCO3)CC1
inactive: growth inhibition [1] -6.31% | growth inhibition [2] 3.28% | viability increase [3] -5.24% | viability [4] 90.5% | viability [5] 91.3% | inhibition [6] 3.16% | RAM network inhibition [7] 2.93%

Cc1cc(N2C(=O)C3CC=CCC3C2=O)cc(C)c1Br (stereo not given)
inactive: growth inhibition [1] -3.4% | growth inhibition [2] -11.6% | viability increase [3] -1.05% | viability [4] 95.5% | viability [5] 95.2% | inhibition [6] 2.22% | RAM network inhibition [7] 6.44%

COC(=O)c1cc(OC)c(OC)cc1NC(=O)c1c(-c2ccccc2Cl)noc1C
inactive: growth inhibition [1] 5.77% | growth inhibition [2] -2.39% | viability increase [3] -5.69% | viability [4] 66.3% | viability [5] 60.2% | inhibition [6] 1.68% | RAM network inhibition [7] 4.85%

CC(c1ccccc1F)n1cc(C(=O)NCc2ccncc2)nn1 (stereo not given)
inactive: growth inhibition [1] -19.2% | growth inhibition [2] -8.25% | viability increase [3] -0.75% | viability [4] 96.3% | viability [5] 94.9% | inhibition [6] 1.86% | RAM network inhibition [7] 4.53%

O=C(Cc1cc(=O)[nH]c(=O)[nH]1)N1CCC(Cc2ccccc2)CC1
inactive: growth inhibition [1] 0.795% | growth inhibition [2] -5.47% | viability increase [3] -0.99% | viability [4] 96% | viability [5] 94.2% | inhibition [6] 1.33% | RAM network inhibition [7] 3.92%

O=C(NCCN1CCOCC1)c1ccc2c(c1)N(Cc1ccc(F)cc1)C(=O)CS2
inactive: growth inhibition [1] -16.1% | growth inhibition [2] -8.1% | viability increase [3] 3.02% | viability [4] 92.5% | viability [5] 88.9% | inhibition [6] 0.08% | RAM network inhibition [7] 0.11%

CCOc1ccc(N(CC(=O)Nc2nccs2)S(=O)(=O)c2c(C)noc2C)cc1
inactive: growth inhibition [1] -3.78% | growth inhibition [2] 5.32% | viability increase [3] -1.1% | viability [4] 97.5% | viability [5] 89.1% | inhibition [6] 1.25% | RAM network inhibition [7] 8.94%

CN(C)CCNC(=O)c1ccc2c(c1)N(Cc1ccc(F)cc1)CCS2
inactive: growth inhibition [1] -2.46% | growth inhibition [2] 0.095% | viability increase [3] -6.05% | viability [4] 47.8% | viability [5] 55.1% | inhibition [6] 0.835% | RAM network inhibition [7] 0.57%

CC1CCc2nn(CC(=O)NC3CCCC3)cc2C1 (stereo not given)
inactive: growth inhibition [1] 0.6% | growth inhibition [2] 10.9% | viability increase [3] -1.14% | viability [4] 105% | viability [5] 92.9% | inhibition [6] 0.925% | RAM network inhibition [7] 0.63%

O=c1c2ccccc2nnn1CSc1nnc(-c2ccco2)o1
inactive: growth inhibition [1] -8.6% | growth inhibition [2] 2.08% | viability increase [3] -4.5% | viability [4] 83.3% | viability [5] 86.5% | inhibition [6] 0.57% | RAM network inhibition [7] 0.46%

CCC(=O)Nc1nnc(-c2ccc(OC)cc2)o1
inactive: growth inhibition [1] -8.21% | growth inhibition [2] -11.8% | viability increase [3] -1.1% | viability [4] 103% | viability [5] 98.4% | inhibition [6] 1.01% | RAM network inhibition [7] -0.04%

Cc1ccccc1NC(=O)CSc1[nH]c(=O)cc(C)c1C#N
inactive: growth inhibition [1] -1.3% | growth inhibition [2] 11.7% | viability increase [3] -0.42% | viability [4] 108% | viability [5] 101% | inhibition [6] 2.41% | RAM network inhibition [7] 1.7%

OC(CNCc1ccco1)COc1ccccc1 (stereo not given)
inactive: growth inhibition [1] -12.7% | growth inhibition [2] -10.2% | viability increase [3] 0.59% | viability [4] 100% | viability [5] 103% | inhibition [6] 1.44% | RAM network inhibition [7] 2.54%
